D1 mod = D1 dopamine receptor (human) allosteric modulation; AID 641; B-score at 10 µM; HEK293 D1, CRE-luciferase, dopamine EC30 potentiation; actives deviate in either direction; 58,000 compounds, 5.9% hits; P21728;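 active means luminescence count or its row- and column-corrected plate score outside the 99.7% band of the plate's sample wells, on either side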
S1P3 ag = agonists of human S1P3 receptor; Q99500; activation, % at 4.5 µM; S1P3 NFAT-BLA reporter cells, agonism, FRET ratio; relative to 1 µM S1P, basal subtracted; AID 373; 60,000 compounds, 0.1% hits;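 active means activation above the screen-wide mean plus 3 SD, cut at about 4.5% in these data, passing the limit was not always enough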
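Assay system: CHO cells stably expressing human S1P3, Gα16 and NFAT-β-lactamase reporter. Timing: overnight plating, 4 h compound 37 °C, 2 h substrate RT. Signal: β-lactamase FRET emission ratio 460/535 nm. Measure: percent activation versus median 1 µM S1P response, basal-subtracted, per plate. Repeats: primary screen single test, confirmation screen in triplicate.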
M1 antag = M1 muscarinic receptor (rat) antagonism. P08482. CHO-M1 cells, Fluo-4 calcium, ACh EC80 antagonist mode; hits give low values. B-score at 10 µM. 64,000 compounds, 3.4% hits;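 active means calcium fluorescence response, raw or row-and-column corrected B-score, differing from the plate sample mean either way at a set confidence level, mostly lower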
Target sequence (P08482 whole entry, looked up): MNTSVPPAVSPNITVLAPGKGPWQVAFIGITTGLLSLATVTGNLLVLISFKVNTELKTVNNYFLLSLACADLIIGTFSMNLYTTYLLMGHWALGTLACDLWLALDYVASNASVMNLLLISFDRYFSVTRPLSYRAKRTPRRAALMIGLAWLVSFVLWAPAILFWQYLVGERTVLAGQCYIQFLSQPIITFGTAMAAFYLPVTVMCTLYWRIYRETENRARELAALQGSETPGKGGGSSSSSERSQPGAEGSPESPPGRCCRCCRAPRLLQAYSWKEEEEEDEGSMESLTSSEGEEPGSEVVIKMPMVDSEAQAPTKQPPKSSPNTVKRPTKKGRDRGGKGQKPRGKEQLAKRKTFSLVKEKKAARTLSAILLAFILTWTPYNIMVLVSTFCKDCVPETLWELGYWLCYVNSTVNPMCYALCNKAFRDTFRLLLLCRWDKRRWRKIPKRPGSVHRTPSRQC
S1P1 ag pot = S1P1 (human) agonism or agonism potentiation. 56,000 compounds, 0.57% hits. activation, % at 9.5 µM. AID 449. S1P1 CRE-bla cells, forskolin, beta-lactamase FRET, potentiator mode; S1P1 agonist co-added at EC20, 2 nM; 100% = saturating reference agonist, 0% = basal. P21453;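 active means activation above a cutoff set at the mean activation of all tested compounds plus 3 SD, cut at about 54% in these data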;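 further: forskolin at 4 µM as EC80 and the EC20 agonist is SEW2871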
M1 agonist = M1 muscarinic receptor agonism; 64,000 compounds, 3% hits; AID 626; CHO-M1 cells, Fluo-4 calcium fluorescence, agonist mode; hits give high values; B-score at 10 µM;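 active means fluorescence rise, raw or as B-score row- and column-corrected plate score, outside the 99.7% band of its plate's samples, either direction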
M1 agonist conf = confirmation of rat M1 muscarinic receptor agonists; shares compounds with M1 agonist; CHO-M1 cells, Fluo-4 calcium fluorescence, agonist mode; actives lie on both sides; fluorescence change (max-min) at 10 µM; 1,700 compounds, 19% hits;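 active means fluorescence change differs from the solvent-only DMSO control mean at a set confidence level in both duplicate runs; inconclusive means differs from solvent-only control mean in just one of two runs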;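 further: an EC20 dose of acetylcholine follows compound addition during the same imaging run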
M4 ag counter = activates rat M4 receptor in counter-screen for M1 agonists; fluorescence change (max-min) at 10 µM; CHO M4/Gqi5 cells, Fluo-4 calcium fluorescence, agonist mode; actives lie on both sides; 1,700 compounds, 9% hits; shares compounds with M1 agonist; AID 1741;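 active means fluorescence change differing from the plate's solvent-only control wells at 99.7% confidence in both duplicates, whether higher or lower; inconclusive means differs from solvent controls in only one of two duplicates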
Hits are given with their value; i = inactive; ? = inconclusive; nt = no result given. Compounds with a hit are over-represented: about 11% of the library has one in this group of screens.

SMILES | D1 mod | S1P3 ag | M1 antag | S1P1 ag pot | M1 agonist | others
CCN(CC)c1ccc(N=Cc2c(O)n(CCC3=CCCCC3)c(=O)[nH]c2=O)cc1 | i | i | i | i | 109 | M1 agonist conf=578;M4 ag counter=627
Cn1ncnc2c(=O)n(C)c(=O)nc1-2 | -6.5 | i | i | 130 | i
Nc1ccccc1C(=O)OCCOc1ccccc1 | -4.4 | i | i | i | i
O=C(c1cc(-c2ccccc2)nc2ccccc12)N1CCC2(CC1)OCCO2 | i | nt | i | nt | 4.3 | M1 agonist conf=i;M4 ag counter=i
O=c1[nH]c(=O)n(Cc2ccccc2)c(O)c1C=Nc1ccc(CN2CCOCC2)cc1 | i | i | i | i | i
COC(=O)C1C2c3ccccc3OC1(C)N=c1s/c(=C/c3cn(C)nc3C)c(=O)n12 (configuration not stated) | -4.2 | i | i | i | i
C=CCn1c(O)c(C=Nc2ccc(N(CC)CC)cc2)c(=O)[nH]c1=O | nt | i | i | i | 17 | M1 agonist conf=i;M4 ag counter=i
Cn1c(O)c(C=NCCc2c[nH]c3ccccc23)c(=O)n(C)c1=O | i | nt | i | nt | i
O/N=C1/C(=C\c2ccccc2)N2CCC1CC2 | i | i | i | i | i
O=c1c2ccccc2nc(-c2ccco2)n1-c1nccs1 | i | i | i | nt | i
OC(c1ccc(F)cc1)C(c1ccccc1)N1CCOCC1 (configuration not stated) | i | i | i | i | i
O=C(COc1ccccc1)N1CCN(C2CCCC2)CC1 | i | i | i | i | i
Cn1c2ccccc2c2c(C(=O)N3CCC4(CC3)OCCO4)cn(C3CCCC3)c(=O)c21 | i | nt | i | nt | 14 | M1 agonist conf=i;M4 ag counter=i
Cn1nc(-c2ccc(OCC(=O)N3CCN(Cc4ccccc4)CC3)cc2)c2ccccc2c1=O | i | i | -2 | i | 5.4 | M1 agonist conf=?;M4 ag counter=i
Nc1c(C(=O)NCCc2ccccc2)c2nc3ccccc3nc2n1CCN1CCOCC1 | i | 7.7 | i | i | i
CCCS(=O)(=O)N1CCCC(C(=O)N2CCC3(CC2)OCCO3)C1 (configuration not stated) | i | i | i | i | 2 | M1 agonist conf=i;M4 ag counter=i
CCNCC1(c2ccc(OC)c(OC)c2)CCCC1 | i | i | -15 | i | 47 | M1 agonist conf=i;M4 ag counter=i
CC(=NCCCN1CCOCC1)c1c(O)[nH]c(=O)[nH]c1=O | i | i | i | i | 1.5 | M1 agonist conf=?;M4 ag counter=i
CC(=NCCCN1CCOCC1)c1c(O)n(Cc2ccccc2)c(=O)[nH]c1=O | i | i | i | i | i
CN(C)c1ccc(P(=S)(N(C)C)N(C)C)cc1 | i | nt | i | nt | i
O=c1[nH]c(=O)n(-c2ccc(F)cc2)c(O)c1C=Nc1ccccc1N1CCCC1 | i | i | i | i | 4.2 | M1 agonist conf=i;M4 ag counter=?
COc1ccc(C2SCC(=O)Nc3c2c(=O)[nH]n3C2CCCCC2)cc1 (configuration not stated) | nt | i | i | i | i
COCCn1cc(C(=O)N2CCC3(CC2)OCCO3)c2c3ccccc3n(C)c2c1=O | i | i | i | i | i
CN(C)c1ccc(N=Cc2c(O)n(CCC3=CCCCC3)c(=O)[nH]c2=O)cc1 | i | i | i | i | 7.9 | M1 agonist conf=?;M4 ag counter=i
Cn1c(O)c(C=NCCN2CCN(C(=O)c3ccccc3)CC2)c(=O)n(C)c1=O | -7.4 | i | i | i | i
SMILES | D1 mod | S1P3 ag | M1 antag | S1P1 ag pot | M1 agonist | others
Cc1cc(OC(=O)CCNC(=O)OC(C)(C)C)c2c3c(c(=O)oc2c1)CCC3 | i | i | i | i | 7.1
Nc1c(C(=O)NCCN2CCOCC2)c2nc3ccccc3nc2n1Cc1ccco1 | i | i | i | i | 6.7
N=Cc1c(O)n(-c2cccc(Cl)c2)c(=O)[nH]c1=O | i | i | i | i | 2.5
Cc1cc(N)n(C2CCN(C)CC2)n1 | i | i | i | i | i
CCCCCCn1c(O)c(C=NC2CCN(Cc3ccccc3)CC2)c(=O)[nH]c1=O | -3 | i | i | i | i
CCN(CC)CCCN=Cc1c(O)n(-c2cccc(C)c2C)c(=O)[nH]c1=O | i | i | i | i | i
Cc1ccc2c(c1)C1CN(C)CCC1N2C(=O)COc1ccc(S(=O)(=O)N2CCOCC2)cc1 (configuration not stated) | nt | i | i | i | i
CCOP(=S)(OCC)c1ccc(N(C)C)cc1 | i | nt | i | nt | 3
Cc1c2ccncc2c(C)c2c1[nH]c1ccccc12 | i | i | i | i | 35
CCCCCn1c(=O)c(C(=O)Nc2ccncc2)c(O)c2ccccc21 | i | i | i | i | i
COc1ccc(CCNC(=O)c2c(N)n(CCN3CCOCC3)c3nc4ccccc4nc23)cc1 | i | i | i | i | i
Cc1cc(OCC(=O)OC(C)(C)C)c2c3c(c(=O)oc2c1)CCC3 | i | i | i | i | i
CCC(C)NC(=O)c1c(N)n(Cc2ccc3c(c2)OCO3)c2nc3ccccc3nc12 (configuration not stated) | i | 31 | i | i | i
Cn1c(O)c(C=NCCCNC2CCCCC2)c(=O)n(C)c1=O | nt | i | i | i | i
CC1=CC(C)C(COC(N)=O)(COC(N)=O)C(C)C1 (configuration not stated) | -1.4 | i | i | i | i
CC(C)(C)P(=O)(c1ccncc1)N1CCCC1 (configuration not stated) | i | i | i | i | i
CCCS(=O)(=O)N1CCC(C(=O)N2CCC3(CC2)OCCO3)CC1 | i | i | i | i | i
COCCOC(=O)c1c(C)oc2ccc(OC(=O)N(C)C)cc12 | i | i | i | i | i
CC1(C)CC(n2[nH]c(=O)c3c2NC(=O)CSC3c2ccccc2)CCO1 (configuration not stated) | i | i | i | i | i
O=C(Cc1cccs1)N1CCC2(CC1)OCCO2 | i | i | i | i | i
CCC(=O)Nc1cc(C(=O)N2CCC3(CC2)OCCO3)ccc1S(=O)(=O)c1ccc(C)cc1 | i | i | i | i | i
CC(=NCC1CCCO1)c1c(O)n(C)c(=O)n(C)c1=O (configuration not stated) | i | i | i | i | i
c1ccc2c(c1)[nH]c1cnccc12 | i | i | i | i | i
Cc1cc2c(C(F)(F)F)cc(=O)oc2c2c1NCCC2 | i | i | i | i | 205 | M1 agonist conf=1315;M4 ag counter=1119
CN1CCN(C(=O)COc2ccc(-c3nc4ccccc4s3)cc2)CC1 | -4.4 | nt | i | nt | i
